Results reported in ChEMBL document CHEMBL1121925, “Isoxicam and related 4-hydroxy-N-isoxazolyl-2H-1,2-benzothiazine-3-carboxamide 1,1-dioxides. Potent nonsteroidal antiinflammatory agents” (1982).
The source made the active and inactive calls. The calls are words filed in the database; no cut-off is given here.

What was measured:
Rattus norvegicus [1] = assay: Antiinflammatory activity was assessed in carrageenan-induced rat paw edema(CIRPE) test after po administration; Inactive at 100 mg/kg; format: functional, organism-based; design: dose 100 mg/kg
Procedure, shortened: (§1)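 Male Charles-River rats, groups of 8–10; compound given orally as aqueous suspension, then 1 h later 0.05 mL of 1% carrageenin in 0.9% saline injected into plantar left hind paw. Injected and uninjected paw volumes measured 3 h later by mercury displacement to the lateral malleolus mark; difference compared statistically between treated and control groups at oral screening dose.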

Rattus norvegicus [2] = assay: Antiinflammatory activity was assessed in carrageenan-induced rat paw edema(CIRPE) test after po administration; format: functional; details: read-out: MED; procedure, shortened: as §1
Rattus norvegicus [3] = assay: Antiinflammatory activity was assessed in prophylactic adjuvant induced polyarthritis(AIP) test after po administration; format: functional; details: for minimal effective dose: Rattus norvegicus, po, read-out: MED
Procedure, shortened: (§2)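 Male Charles-River-Lewis rats (150 ± 10 g), groups of 10. Day 1: heat-killed Mycobacterium butyricum in light mineral oil (250 μg/0.05 mL) injected into left hind paw. Dosing on days 1–20; sacrifice day 21, hind paw weights recorded; change taken as difference between day 1 and day 21.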

Rattus norvegicus [4] = assay: Antiinflammatory activity was assessed in therapeutic adjuvant induced polyarthritis(AIP) test after po administration; format: functional; details: read-out: MED
Procedure, shortened: (§3)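 Male Charles-River-Lewis rats (150 ± 10 g) injected day 1 in left hind paw with heat-killed Mycobacterium butyricum in mineral oil (250 μg/0.05 mL). Day 14, only responders (lesions in both hind paws) randomized into groups of 10, treated days 14–27, sacrificed day 28; hind paw weight change from day 14 to day 28.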

Rattus norvegicus [5] = assay: Antiinflammatory activity was assessed in therapeutic adjuvant induced polyarthritis(AIP) test after po administration.; format: functional; details: read-out: MED; procedure, shortened: as §3
Rattus norvegicus [6] = assay: Antiinflammatory activity was assessed in prophylactic adjuvant induced polyarthritis(AIP) test after po administration.; format: functional; details: read-out: MED; procedure, shortened: as §2

**Q.** Which MED (Rattus norvegicus [1]) does the source give for `Cc1cc(NC(=O)CC(=O)c2ccccc2S(=O)(=O)N(C)C)no1` here?
**A.** inactive

**Q.** With `Cc1cc(NC(=O)C2=C(O)c3ccccc3S(=O)(=O)N2C)no1` [ISOXICAM] as the compound, how does the minimal effective dose (Rattus norvegicus [2]) read?
**A.** 12.5 mg/kg

**Q.** What about the minimal effective dose (Rattus norvegicus [3]) of the same compound?
**A.** 1.56 mg/kg

**Q.** And the minimal effective dose (Rattus norvegicus [4])?
**A.** 1.56 mg/kg

**Q.** With `CC(=O)Cc1noc(C2=C(O)c3ccccc3S(=O)(=O)N2C)n1` as the compound, how does the MED (Rattus norvegicus [1]) read?
**A.** inactive

**Q.** How did the MED (Rattus norvegicus [1]) turn out when `CC(=O)Cc1noc(C2=C(O)c3ccccc3S(=O)(=O)N2)n1` was run?
**A.** inactive

**Q.** How did the minimal effective dose (Rattus norvegicus [2]) turn out when `COc1ccc2c(c1)c(CC(=O)O)c(C)n2C(=O)c1ccc(Cl)cc1` [INDOMETHACIN] was run?
**A.** 0.37 mg/kg

**Q.** And the minimal effective dose (Rattus norvegicus [5])?
**A.** 0.39 mg/kg

**Q.** And the minimal effective dose (Rattus norvegicus [6])?
**A.** 0.39 mg/kg

**Q.** How did the minimal effective dose (Rattus norvegicus [2]) turn out when `CC(=O)Oc1ccccc1C(=O)O` [ASPIRIN] was run?
**A.** 100 mg/kg

**Q.** Which results are given for `CCCCC1C(=O)N(c2ccccc2)N(c2ccccc2)C1=O` [PHENYLBUTAZONE]?
**A.** minimal effective dose (Rattus norvegicus [2]): 37.5 mg/kg; MED (Rattus norvegicus [3]): 1.56 mg/kg; minimal effective dose (Rattus norvegicus [3]): 1.56 mg/kg

**Q.** How did the MED (Rattus norvegicus [1]) turn out when `Cc1cc(NC(=O)CNS(=O)(=O)c2ccccc2C(=O)O)no1` was run?
**A.** inactive
